From ChEMBL document CHEMBL3804769, “Antibacterial Diamines Targeting Bacterial Membranes” (J Med Chem, 2016)
Values after ≈ are worked out from the molar mass of the structure shown. Active and inactive are the calls of the source. The rule behind the calls is not given here.

Experiments:
Staphylococcus aureus [1] = experiment: Antibacterial activity against Staphylococcus aureus RN4220 ATCC 35556 incubated overnight by microbroth dilution method; assay type: functional
In short: (§1)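 Bacteria grown in LB medium. CLSI microbroth dilution in 96-well plates, overnight at 37 °C without shaking. MIC99 taken as the lowest concentration giving complete growth inhibition. Three independent determinations, reported as mean ± SD.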

Pseudomonas aeruginosa [2] = experiment: Antibacterial activity against Pseudomonas aeruginosa PAO1 ATCC 47085 incubated overnight by microbroth dilution method; assay type: functional; in short: as §1
Escherichia coli = experiment: Antibacterial activity against Escherichia coli ANS1 incubated overnight by microbroth dilution method; assay type: functional; in short: as §1
Staphylococcus aureus [3] = experiment: Bactericidal activity against Staphylococcus aureus RN4220 ATCC 35556 in exponential-phase assessed as reduction in bacterial burden at 4 times MIC99 after 2 to 6 hrs by time-kill assay; assay type: functional, organism-based
In short: (§2)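 Overnight cultures washed and resuspended in PBS, then diluted 100-fold into LB (exponential-phase model) or into 1% PBS (stationary-phase model). Test agent added at 4× MIC99. Incubated at 37 °C with shaking at 200 rpm. CFU counted on LB agar at 0, 2, 4 and 6 h.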

Staphylococcus aureus [4] = experiment: Bactericidal activity against Staphylococcus aureus RN4220 ATCC 35556 in stationary-phase assessed as reduction in bacterial burden at 4 times MIC99 after 2 to 6 hrs by time-kill assay; assay type: functional, organism-based; in short: as §2
Pseudomonas aeruginosa [5] = experiment: Bactericidal activity against Pseudomonas aeruginosa PAO1 ATCC 47085 in exponential-phase assessed as reduction in bacterial burden at 4 times MIC99 upto 6 hrs by time-kill assay; assay type: functional; in short: as §2
Pseudomonas aeruginosa [6] = experiment: Bactericidal activity against Pseudomonas aeruginosa PAO1 ATCC 47085 in stationary-phase assessed as reduction in bacterial burden at 4 times MIC99 after 4 hrs by time-kill assay; assay type: functional, organism-based; in short: as §2
Pseudomonas aeruginosa [7] = experiment: Antibiofilm activity against Pseudomonas aeruginosa PAO1 ATCC 47085 after 24 hrs by crystal violet staining-based spectrophotometry; assay type: functional, organism-based
In short: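 PAO1 grown 2 h in LB at 37 °C with shaking, then diluted 1:1000 in 10% LB-PBS to 3 × 10⁵ CFU/mL. Inoculum mixed with serially diluted compound under pegged lids and incubated 24 h at 37 °C static. Peg biofilms washed, stained 15 min with 0.1% crystal violet, and dye eluted in 95% ethanol and read at 600 nm.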

Staphylococcus aureus [8] = experiment: Bactericidal activity against Staphylococcus aureus RN4220 ATCC 35556 assessed as reduction in bacterial burden; assay type: functional, organism-based
In short: (§3)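 Overnight LB cultures of RN4220 or PAO1 washed and resuspended in PBS, then diluted 100-fold into LB (exponential phase) or 1% PBS (stationary phase). Compound added at 4× MIC99, and cultures shaken at 200 rpm at 37 °C. Viable counts taken by dilution plating on LB agar at 0, 2, 4 and 6 h.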

Pseudomonas aeruginosa [9] = experiment: Bactericidal activity against Pseudomonas aeruginosa PAO1 ATCC 47085 assessed as reduction in bacterial burden; assay type: functional, organism-based; in short: as §3
Pseudomonas aeruginosa [10] = experiment: Antibiofilm activity against Pseudomonas aeruginosa PAO1 ATCC 47085 at < 1024 ug/ml after 24 hrs by crystal violet staining-based spectrophotometry; assay type: functional, organism-based
In short: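 PAO1 grown 2 h in LB at 37 °C with shaking, then diluted 1:1000 in 10% LB-PBS to 3 × 10⁵ CFU/mL and mixed with serially diluted compound. Biofilms grown on peg lids 24 h at 37 °C, static. Pegs washed, stained with 0.1% crystal violet for 15 min, dye eluted in 95% ethanol and read at 600 nm. Control was 10% LB-PBS.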

Caenorhabditis elegans [11] = experiment: Toxicity in Caenorhabditis elegans N2 assessed as effect on viable eggs production treated at high concentration; assay type: organism-based; conditions: in vivo
In short: (§4)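 C. elegans N2 kept on NGM agar at 22 °C. Compound mixed into molten NGM agar at 64 μg/mL. L4 adults, L1 juveniles and synchronized eggs transferred onto test plates and held at 22 °C for 96 h. Death, development and egg production checked every 12 h.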

Caenorhabditis elegans [12] = experiment: Toxicity in juvenile L1 stage of Caenorhabditis elegans N2 assessed as nematode death at 64 ug/ml incubated for 96 hrs measured every 12 hrs; assay type: organism-based; conditions: in vivo; in short: as §4
Staphylococcus aureus [13] = experiment: Bactericidal activity against Staphylococcus aureus RN4220 ATCC 35556 in stationary-phase assessed as reduction in bacterial burden at 4 times MIC99 after 4 hrs by time-kill assay; assay type: functional; in short: as §3
Pseudomonas aeruginosa [14] = experiment: Antibacterial activity against Pseudomonas aeruginosa PAO1 ATCC 47085 assessed as increase in outer membrane permeability at 4 times MIC99 by fluorescent probe 1-N-phenylnaphthylamine based fluorescence assay; assay type: functional, organism-based
In short: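 P. aeruginosa PAO1 from a culture at OD600 ~0.5, washed and resuspended in 5 mM HEPES pH 7.2. NPN added to 10 μM final and sodium azide to 10 mM final, then 30 min at room temperature in darkness. Compound added at 4× or 1× MIC99 and NPN fluorescence recorded continuously (ex 350/em 420 nm). Gentamicin at 4× MIC99 as positive control. Three independent experiments.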

| Molecule | MIC99 (Staphylococcus aureus [1]) [µg/mL] | MIC99 (Pseudomonas aeruginosa [2]) [µg/mL] | MIC99 (Escherichia coli) [µg/mL] | other results |
| --- | --- | --- | --- | --- |
| Cl.Cl.O=C(NCCCNCCCCCNCCCNC(=O)Nc1ccccc1)Nc1ccccc1 | > 256 | > 256 | > 256 |  |
| Cl.Cl.O=C(NCCCNCCCCCNCCCNC(=O)NCC(c1ccccc1)c1ccccc1)NCC(c1ccccc1)c1ccccc1 | 18.7 | 26.7 | 4 |  |
| Cl.Cl.O=C(NCCCNCCCCCNCCCNC(=O)NCCC(c1ccccc1)c1ccccc1)NCCC(c1ccccc1)c1ccccc1 | 13.3 | 26.7 | 6 |  |
| Cl.Cl.O=C(NCCCNCCCCCNCCCNC(=O)NCc1ccccc1)NCc1ccccc1 | 107 | 213 | 64 |  |
| CC1(C)S[C@@H]2[C@H](NC(=O)[C@H](N)c3ccccc3)C(=O)N2[C@H]1C(=O)O [AMPICILLIN] | 0.125 (≈ 0.358 µM) | 128 (≈ 366 µM) |  | Activity (Staphylococcus aureus [3]): Active; Activity (Staphylococcus aureus [4]): inactive; Activity (Pseudomonas aeruginosa [5]): inactive; Activity (Pseudomonas aeruginosa [6]): inactive |
| O=C(NCCCCCCCCCCCCNC(=O)NCC(c1ccccc1)c1ccccc1)NCC(c1ccccc1)c1ccccc1 | > 256 | > 256 | > 256 |  |
| CN(C)[C@@H]1C(O)=C(C(N)=O)C(=O)[C@@]2(O)C(O)=C3C(=O)c4c(O)cccc4[C@@](C)(O)[C@H]3C[C@@H]12 |  |  |  | Activity (Pseudomonas aeruginosa [7]): Active |
| NCCCCNCCCN [SPERMIDINE] | > 512 | > 512 | > 512 |  |
| S=C(NCCCNCCCCNCCCNC(=S)NC(c1ccccc1)c1ccccc1)NC(c1ccccc1)c1ccccc1 | 3.8 (≈ 5.82 µM) | 10.4 (≈ 15.9 µM) | 6.2 (≈ 9.49 µM) |  |
| COLISTIN | > 16 | < 0.125 |  | Activity (Staphylococcus aureus [8]): Active; Activity (Pseudomonas aeruginosa [9]): Active |
| O=C(NCCCCCCCCCCCNC(=O)NCCC(c1ccccc1)c1ccccc1)NCCC(c1ccccc1)c1ccccc1 | > 256 | > 256 | > 256 |  |
| Cl.Cl.S=C(NCCCNCCCCCNCCCNC(=S)NCc1ccccc1)NCc1ccccc1 | 32 | 256 | 32 |  |
| NC[C@H]1O[C@H](O[C@H]2[C@H](O)[C@@H](O[C@H]3O[C@H](CO)[C@@H](O)[C@H](N)[C@H]3O)[C@H](N)C[C@@H]2N)[C@H](O)[C@@H](O)[C@@H]1O [KANAMYCIN] | 8 (≈ 16.5 µM) | 32 (≈ 66 µM) | 8 (≈ 16.5 µM) | Activity (Pseudomonas aeruginosa [10]): inactive; Activity (Staphylococcus aureus [3]): Active; Activity (Staphylococcus aureus [4]): inactive; Activity (Pseudomonas aeruginosa [5]): inactive; Activity (Pseudomonas aeruginosa [6]): inactive |
| Cl.Cl.S=C(NCCCNCCCCCNCCCNC(=S)NCCC(c1ccccc1)c1ccccc1)NCCC(c1ccccc1)c1ccccc1 | 9.3 | 32 | 10 |  |
| GENTAMICIN [listing 1 of 2 here] |  |  |  | Activity (Caenorhabditis elegans [11]): Toxic; Activity (Caenorhabditis elegans [12]): Toxic |
| CCn1cc(C(=O)O)c(=O)c2cc(F)c(N3CCNCC3)cc21 [NORFLOXACIN] | 0.5 (≈ 1.57 µM) | 0.5 (≈ 1.57 µM) | 0.25 (≈ 0.783 µM) | Activity (Staphylococcus aureus [3]): Active; Activity (Staphylococcus aureus [4]): inactive; Activity (Staphylococcus aureus [13]): 2 deltalog10CFU/ml; Activity (Pseudomonas aeruginosa [5]): 4 deltalog10CFU/ml; Activity (Pseudomonas aeruginosa [7]): Active |
| NCCCNCCCCNCCCN [SPERMINE] | > 512 | > 512 | > 512 |  |
| S=C(NCCCNCCCCNCCCNC(=S)NCCC(c1ccccc1)c1ccccc1)NCCC(c1ccccc1)c1ccccc1 | 4.9 (≈ 6.91 µM) | 29.2 (≈ 41.2 µM) | 10.4 (≈ 14.7 µM) |  |
| S=C(NCCCCCCCCCCCCNC(=S)NC(c1ccccc1)c1ccccc1)NC(c1ccccc1)c1ccccc1 | > 256 | > 256 | > 256 |  |
| O=c1[nH]cc(F)c(=O)[nH]1 [FLUOROURACIL] |  |  |  | Activity (Caenorhabditis elegans [11]): Toxic; Activity (Caenorhabditis elegans [12]): Toxic |
| O=C(NCCCCCCCCCCCCNC(=O)NC(c1ccccc1)c1ccccc1)NC(c1ccccc1)c1ccccc1 | > 256 | > 256 | > 256 |  |
| GENTAMICIN [listing 2 of 2 here] |  |  |  | Activity (Pseudomonas aeruginosa [14]): Active |
| Cl.Cl.S=C(NCCCNCCCCCNCCCNC(=S)NC(c1ccccc1)c1ccccc1)NC(c1ccccc1)c1ccccc1 | 6.7 | 13.3 | 6 |  |
| O=[N+]([O-])c1ccc(O)c([N+](=O)[O-])c1 |  |  |  | Activity (Staphylococcus aureus [8]): Active; Activity (Pseudomonas aeruginosa [9]): Active |
| Cl.Cl.O=C(NCCCNCCCCCNCCCNC(=O)NC(c1ccccc1)c1ccccc1)NC(c1ccccc1)c1ccccc1 | 10.7 | 13.3 | 6 |  |
| O=C(NCCCNCCCCNCCCNC(=O)NCC(c1ccccc1)c1ccccc1)NCC(c1ccccc1)c1ccccc1 | 11.3 (≈ 17.4 µM) | 18.6 (≈ 28.7 µM) | 4.4 (≈ 6.78 µM) |  |
